Activity calls are given as the source filed them. The rule behind the calls is not given here.
What was measured:
[1] = molecular target: T1, Polyunsaturated fatty acid 5-lipoxygenase (Homo sapiens, UniProt P09917); assay: Inhibition of human recombinant 5-LOX assessed as reduction in leukotriene B4 production pre-incubated for 10 mins before arachidonic acid addition and measured after 10 mins by ELISA
T1 sequence (P09917 whole entry): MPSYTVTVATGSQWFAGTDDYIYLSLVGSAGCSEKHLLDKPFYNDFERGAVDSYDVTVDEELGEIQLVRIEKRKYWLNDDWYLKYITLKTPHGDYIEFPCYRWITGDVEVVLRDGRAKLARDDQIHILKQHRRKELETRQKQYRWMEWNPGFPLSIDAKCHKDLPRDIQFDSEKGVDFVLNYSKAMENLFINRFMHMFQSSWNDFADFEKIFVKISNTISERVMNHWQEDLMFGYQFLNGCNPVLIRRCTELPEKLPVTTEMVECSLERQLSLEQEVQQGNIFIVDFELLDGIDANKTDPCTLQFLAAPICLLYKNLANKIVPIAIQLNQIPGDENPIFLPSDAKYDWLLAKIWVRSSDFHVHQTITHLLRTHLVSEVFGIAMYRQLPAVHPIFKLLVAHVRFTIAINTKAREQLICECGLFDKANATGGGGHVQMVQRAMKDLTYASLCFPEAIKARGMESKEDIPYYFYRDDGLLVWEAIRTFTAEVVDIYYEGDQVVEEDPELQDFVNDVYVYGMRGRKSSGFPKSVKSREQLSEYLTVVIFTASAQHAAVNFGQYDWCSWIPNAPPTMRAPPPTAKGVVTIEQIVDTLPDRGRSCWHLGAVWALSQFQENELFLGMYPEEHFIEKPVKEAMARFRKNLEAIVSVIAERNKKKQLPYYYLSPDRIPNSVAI
Procedure, shortened: (§1)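 Human recombinant 5-LOX, 1 unit/reaction, in PBS pH 7.4 containing 1 mM Na2EDTA and 200 μM ATP. Test compound in DMSO incubated 10 min at 4 °C. Reaction started with CaCl2 and arachidonic acid, 10 min at 37 °C, stopped with formic acid. LTB4 measured by ELISA (A405). Screening at 20 μM; ≥3 experiments, duplicate wells.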

[2] = molecular target: T2, Polyunsaturated fatty acid 5-lipoxygenase (Homo sapiens) (UniProt P09917); assay: Inhibition of human recombinant 5-LOX assessed as reduction in leukotriene B4 production at 20 uM pre-incubated for 10 mins before arachidonic acid addition and measured after 10 mins by ELISA
T2 sequence (whole entry): T1 sequence (P09917 whole entry)
Procedure, shortened: as §1, with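 “(A405). […]” for “(A405).”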

[3] = molecular target: T3, Prostaglandin G/H synthase 2 (Homo sapiens, UniProt P35354); assay: Inhibition of human recombinant COX2 assessed as reduction in PGE2 formation pre-incubated for 5 mins before arachidonic acid addition and measured after 20 mins by ELISA
T3 sequence (P35354 whole entry): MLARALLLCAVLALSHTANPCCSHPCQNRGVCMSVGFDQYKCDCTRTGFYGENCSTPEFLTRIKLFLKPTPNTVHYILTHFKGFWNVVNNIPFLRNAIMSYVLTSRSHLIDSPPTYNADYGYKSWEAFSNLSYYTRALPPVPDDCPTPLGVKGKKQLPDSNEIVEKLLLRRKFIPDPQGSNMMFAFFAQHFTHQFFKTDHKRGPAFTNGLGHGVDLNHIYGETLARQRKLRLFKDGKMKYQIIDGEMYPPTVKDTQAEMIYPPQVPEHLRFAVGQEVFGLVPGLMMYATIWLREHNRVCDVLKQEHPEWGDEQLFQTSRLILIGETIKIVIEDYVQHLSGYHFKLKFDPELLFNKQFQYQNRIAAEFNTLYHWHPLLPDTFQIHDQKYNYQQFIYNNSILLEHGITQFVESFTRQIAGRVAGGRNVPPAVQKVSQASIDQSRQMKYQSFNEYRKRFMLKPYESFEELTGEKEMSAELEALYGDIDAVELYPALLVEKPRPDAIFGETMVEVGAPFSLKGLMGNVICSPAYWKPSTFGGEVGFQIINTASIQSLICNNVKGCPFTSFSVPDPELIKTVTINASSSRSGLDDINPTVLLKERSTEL

[4] = Selectivity index, ratio of IC50 for ram seminal vesicle COX1 to IC50 for human recombinant COX2
[5] = molecular target: T4, Prostaglandin G/H synthase 2 (Homo sapiens) (UniProt P35354); assay: Inhibition of human recombinant COX2 assessed as reduction in PGE2 formation at 20 uM pre-incubated for 5 mins before arachidonic acid addition and measured after 20 mins by ELISA
T4 sequence (whole entry): T3 sequence (P35354 whole entry)
Procedure, shortened: (§2)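 COX-1 from ram seminal vesicles (1 unit) or human recombinant COX-2 (0.5 unit) in 100 mM Tris pH 8.0 with 5 μM hematin, 18 mM L-epinephrine and 50 μM Na2EDTA. Compound in DMSO preincubated 5 min at room temperature. Arachidonic acid added, 20 min at 37 °C, stopped with formic acid. PGE2 by ELISA (A405).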

[6] = molecular target: T5, Prostaglandin G/H synthase 1 (Ovis aries, UniProt P05979); assay: Inhibition of ram seminal vesicle COX1 assessed as reduction in PGE2 formation pre-incubated for 5 mins before arachidonic acid addition and measured after 20 mins by ELISA; procedure, shortened: as §2
T5 sequence (P05979 whole entry): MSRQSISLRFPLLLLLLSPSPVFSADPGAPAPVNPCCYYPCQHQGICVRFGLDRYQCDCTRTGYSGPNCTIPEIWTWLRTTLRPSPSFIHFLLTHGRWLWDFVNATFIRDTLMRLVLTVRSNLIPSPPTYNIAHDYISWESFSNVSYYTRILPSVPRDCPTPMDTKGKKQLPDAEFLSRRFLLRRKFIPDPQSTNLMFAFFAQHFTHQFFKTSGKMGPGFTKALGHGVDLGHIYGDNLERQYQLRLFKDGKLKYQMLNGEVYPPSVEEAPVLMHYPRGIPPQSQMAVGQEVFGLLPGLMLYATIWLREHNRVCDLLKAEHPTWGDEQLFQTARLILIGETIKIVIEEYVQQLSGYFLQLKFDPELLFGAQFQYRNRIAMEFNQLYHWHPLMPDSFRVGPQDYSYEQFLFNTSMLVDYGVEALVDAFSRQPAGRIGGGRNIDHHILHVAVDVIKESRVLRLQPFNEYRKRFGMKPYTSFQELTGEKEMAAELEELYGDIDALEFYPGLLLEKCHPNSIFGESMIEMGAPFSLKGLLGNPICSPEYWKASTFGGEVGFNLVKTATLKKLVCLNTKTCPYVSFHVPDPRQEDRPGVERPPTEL

[7] = molecular target: T2, Polyunsaturated fatty acid 5-lipoxygenase (Homo sapiens); assay: Potency index, ratio of IC50 for zileuton to IC50 for test compound fior inhibition of human recombinant 5-LOX assessed as reduction in leukotriene B4 production pre-incubated for 10 mins before arachidonic acid addition and measured after 10 mins by ELISA
THP-1 [8] = assay: Inhibition of LPS-induced increase in CCL1 protein expression in LPS-stimulated human THP1 cells at 2 uM by proteomic analysis relative to untreated control; type: functional, cell-based
Procedure, shortened: (§3)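 THP-1 monocytes in RPMI 1640 with 10% FBS and 2 mM L-glutamine, differentiated to macrophages with phorbol myristate acetate, then 24 h serum-free. Pretreatment 1 h with compound in DMSO (2 μM final) or DMSO alone, then LPS (E. coli 0111:B4, 1.0 μg/mL) for 24 h. Filter-aided trypsin digestion, iTRAQ 4-plex labelling, LC-MS/MS. Five biological replicates pooled per group.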

THP-1 [9] = assay: Increase in RNF207 protein expression in human THP1 cells at 2 uM by proteomic analysis relative to untreated control; type: ADME, cell-based; conditions: read-out: FC; procedure, shortened: as §3
THP-1 [10] = assay: Inhibition of LPS-induced increase in TNFalpha protein expression in LPS-stimulated human THP1 cells at 2 uM by proteomic analysis relative to untreated control; type: functional, cell-based; procedure, shortened: as §3
THP-1 [11] = assay: Increase in COX2 protein expression in human THP1 cells at 2 uM by proteomic analysis relative to untreated control; type: ADME, cell-based; conditions: thp-1, 2 µM; procedure, shortened: as §3
THP-1 [12] = assay: Inhibition of LPS-induced increase in IL1 protein expression in LPS-stimulated human THP1 cells at 2 uM by proteomic analysis relative to untreated control; type: functional, cell-based; procedure, shortened: as §3
THP-1 [13] = assay: Increase in TX1B3 protein expression in human THP1 cells at 2 uM by proteomic analysis relative to untreated control; type: ADME, cell-based; conditions: read-out: FC; procedure, shortened: as §3
THP-1 [14] = assay: Inhibition of LPS-induced decrease in VIP2 protein expression in LPS-stimulated human THP1 cells at 2 uM by proteomic analysis relative to untreated control; type: functional, cell-based; procedure, shortened: as §3
THP-1 [15] = assay: Increase in COX2 protein expression in LPS-stimulated human THP1 cells at 2 uM by proteomic analysis relative to untreated control; type: functional; procedure, shortened: as §3
THP-1 [16] = assay: Inhibition of LPS-induced increase in CCL5 protein expression in LPS-stimulated human THP1 cells at 2 uM by proteomic analysis relative to untreated control; type: functional, cell-based; procedure, shortened: as §3
THP-1 [17] = assay: Inhibition of LPS-induced increase in CXCL1 protein expression in LPS-stimulated human THP1 cells at 2 uM by proteomic analysis relative to untreated control; type: functional, cell-based; procedure, shortened: as §3

SMILES | IC50 [1] [µM] | inhibition [2] | IC50 [3] [µM] | Ratio IC50 [4] | inhibition [5] | IC50 [6] [µM] | also measured
COc1cc([C@@H]2CC(=O)c3c(cc(O)c(C/C=C(\C)CCC=C(C)C)c3O)O2)cc(OC)c1O | 0.38 | Active | – | – | – | – | –
COc1cc([C@@H]2CC(=O)c3c(cc(O)c(C/C=C(\C)CCC=C(C)C)c3O)O2)cc(O)c1OC | – | – | 6.4 | 0.66 | Active | 4.2 | –
COc1cc(C2CC(=O)c3c(cc4c(c3O)C=CC(C)(CCC=C(C)C)O4)O2)cc(OC)c1O (configuration not stated) | 0.37 | Active | – | – | – | – | –
CC(C)=CCC/C(C)=C/Cc1c(O)cc2c(c1O)C(=O)C[C@@H](c1ccc(O)cc1)O2 [BONANNIONE A] | – | – | 6 | 0.62 | Active | 3.7 | –
COc1cc([C@@H]2CC(=O)c3c(cc(O)c(C/C=C(\C)CCC=C(C)C)c3O)O2)cc(O)c1O | 0.06 | Active | 10.6 | 0.31 | Active | 3.3 | Ratio IC50 [7]: 10
CC(C)=CCC/C(C)=C/Cc1c(O)cc2occc(=O)c2c1O | 2.46 | Active | – | – | – | – | –
CC(C)=CCCC1(C)C=Cc2c(cc3c(c2O)C(=O)C[C@@H](c2cc(O)cc(O)c2)O3)O1 (some centres not stated) | 0.35 | Active | – | – | – | – | –
CC(C)=CCC/C(C)=C/Cc1c(O)cc2c(c1O)C(=O)C[C@@H](c1ccc(O)c(O)c1)O2 [NYMPHAEOL A] | 0.05 | Active | 4.2 | – | Active | 1.8 | inhibition (THP-1 [8]): Active; fold induction at 2 µM (THP-1 [9]): 2.09; inhibition (THP-1 [10]): Active; Activity (THP-1 [11]): Non-Toxic; inhibition (THP-1 [12]): Active; fold induction at 2 µM (THP-1 [13]): 1.88; inhibition (THP-1 [14]): Active; fold change (FC) (THP-1 [15]): 1.55; inhibition (THP-1 [16]): Active; inhibition (THP-1 [17]): Active
COc1cc([C@@H]2CC(=O)c3c(cc4c(c3O)C=CC(C)(CCC=C(C)C)O4)O2)ccc1O (some centres not stated) | – | – | 9.5 | 2.8 | Active | 26.3 | –
